Only a selection was taken, and hits are over-represented in it overall.
UPR XBP1 act = activators of adaptive XBP1 UPR arm, primary screen, cell-based, CHO-XBP1 luciferase reporter, luminescence, uHTS; IRE1-XBP1 UPR activation; percent of tunicamycin response, DMSO as zero; actives 0.33% (n = 330,000); activation, % at 20 µM;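 active = versus positive control, 20 µM dose yields 30% or more activation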;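 note: 100% = tunicamycin at 10 µg/mL and 0% = DMSO only wells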
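Assay system: CHO-XBP1 luciferase reporter cells; Schedule: 6 h treatment, 37 °C; Detection: glow luminescence from Steady-Glo reagent; Benchmarks: high control tunicamycin 10 µg/mL final, low control DMSO vehicle only.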
V-ATPase pHluor = regulators of yeast V-ATPase proton pumping, primary screen, pHLuorin cytosolic pH fluorescence; S. cerevisiae; response, % at 10 µM; actives 0.37% (n = 350,000); AID 504577, 2011; in the data active = response mostly above about 7.3%, no sharp cut-off; inactive = mostly below about 5.4%; note: actives read high
UPR CHOP act = activators of apoptotic CHOP UPR arm, primary screen, cell-based, CHO-CHOP luciferase reporter, luminescence, uHTS | UPR activation; percent of tunicamycin response over DMSO baseline | activation, % at 10 µM | actives 0.34% (n = 330,000);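 active = at 10 µM dose, activation of 40% or more, normalized to positive control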;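 note: 100% = tunicamycin at 10 µg/mL and 0% = DMSO alone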
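Assay system: CHO-CHOP cells, stable luciferase reporter of PERK-eIF2a-CHOP signalling / Buffer or medium: F12 plus 10% serum / Compound dosing: one dose, 10 µM in 0.5% DMSO / Times: 6 h compound treatment, 37 °C / Technique: luciferase luminescence / Read-out: % reporter activation, DMSO baseline versus tunicamycin full activation / Benchmarks: tunicamycin and DMSO controls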
CHOP inhibitor = inhibitors of CHOP promoter induction, primary screen, cell-based, unfolded protein response, luciferase reporter; CHO-K1 CHOP-promoter luciferase, tunicamycin-induced, 15-18 h; inhibition, % at 10 µM; actives 3.8% (n = 220,000); AID 2732, 2010;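 active = compounds that reduced the stress-induced luciferase reporter signal by more than about 70% of percent inhibition, limit read from the data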;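 note: 0% = tunicamycin plus vehicle and 100% = wells without tunicamycin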
Tb MetRS inh = T. brucei MetRS inhibitors, primary screen, biochemical, luminescence; purified T. brucei MetRS, ATP depletion, Kinase-Glo luminescence; inhibition, % at 11.9 µM; actives 0.4% (n = 360,000);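 active = inhibition above a per-plate cutoff of the control wells' mean inhibition plus 3 SD, cut at about 5.5% in these data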;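 note: 0% = DMSO wells median and 100% = median of wells with control inhibitor compound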
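Measured by: Kinase-Glo luciferase luminescence reporting remaining unconsumed ATP. Material: purified T. brucei MetRS enzyme. Doses: 11.9 µM compound single dose, 0.9% DMSO. Medium: HEPES buffer containing pyrophosphatase, BSA, spermine, DTT. Times: 15 min preincubation, 2 h reaction, all 25 °C. Reagent: methionine, ATP and bulk E. coli tRNA.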
Tb MetRS conf = T. brucei MetRS inhibitors, confirmation, biochemical, luminescence. shares compounds with Tb MetRS inh. actives 93% (n = 1,400). inhibition, % at 11.9 µM. AID 624412, 2012. T. brucei MetRS enzyme, luminescence (ATP depletion); in the data active = inhibition above about 7%
Jurkat cytotox = Jurkat T cell cytotoxicity, cytotoxicity control for T. brucei MetRS inhibitor project, luminescence, high throughput | shares compounds with Tb MetRS inh | Jurkat cells viability, ATP luminescence | inhibition, % at 8.3 µM | actives 12% (n = 1,400); in the data active = inhibition above about 15%;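 note: 0% = vehicle and 100% = reference inhibitor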
Tb MetRS inh FP = T. brucei MetRS inhibitors, orthogonal assay for T. brucei MetRS inhibitor project, biochemical, fluorescence polarization. purified T. brucei MetRS. actives 44% (n = 1,400). AID 651607, 2012. shares compounds with Tb MetRS inh. inhibition, % at 11.9 µM; in the data active = inhibition above about 17%;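 note: 0% = vehicle wells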
The depositor's hits bear a star; nt = no result given.

SMILES	UPR XBP1 act	V-ATPase pHluor	UPR CHOP act	CHOP inhibitor	Tb MetRS inh	Tb MetRS conf	Jurkat cytotox	Tb MetRS inh FP
O=C(Nc1ccccc1)Nc1ccc(S(=O)(=O)N2CCCCC2)cc1	2.4	3.3	-1.3	65.7	7.8*	15.3*	6.7	22.9*
Cc1ccc(NC(=O)Cn2c(CCC(=O)O)ccc2-c2ccc(Cl)cc2)cc1	-7.4	-0.1	-2.0	nt	10.0*	34.2*	-5.5	16.9*
CN(C)S(=O)(=O)c1ccc(NC(=O)COc2cccc3c2OC(C)(C)C3)cc1	-3.5	8.9	1.2	nt	-0.3	nt	nt	nt
Nc1cc2nc[nH]c2cc1N	3.3	-3.5	-1.0	-24.5	6.3*	10.0*	-7.1	3.8
CCn1c(COc2ccc(C)cc2)nnc1SCc1nc2ccccc2[nH]1	-1.0	-0.4	4.3	40.0	15.3*	19.8*	10.7	7.5
Cc1cc(C(=O)COC(=O)c2cccc(O)c2)c(C)n1C1CC1	-7.0	-3.4	-6.5	nt	-0.6	nt	nt	nt
Cc1cc(F)ccc1NCC(=O)Nc1ccccc1Br	4.9	1.4	3.5	-30.6	-1.2	nt	nt	nt
CS(=O)(=O)N1CCC(Oc2ccccc2C(=O)N2CCNC(=O)C2)CC1	-5.5	-0.7	-1.0	4.2	-0.8	nt	nt	nt
C=C1CCN([C@@H](CC(C)C)C(=O)N2CCCC2)S(=O)(=O)c2ccccc21	0.0	2.8	2.8	nt	-0.4	nt	nt	nt
COc1cccc(C2c3[nH]c4ccccc4c3C[C@H]3C(=O)N(CCCCCO)CC(=O)N23)c1 (stereo partly drawn)	-3.6	3.7	3.1	nt	10.0*	20.5*	10.1	0.9
Cc1scc(C(=O)N2CCN(S(C)(=O)=O)CC2)c1-c1ccccc1	0.4	-3.4	-0.9	4.0	24.2*	3.8	2.2	-2.6
COc1ccccc1-c1csc(-n2ncc(C#N)c2N)n1	2.8	-0.8	3.5	nt	0.4	nt	nt	nt
CCN(CC)S(=O)(=O)c1cc(NC(=O)c2ccc(-n3cncn3)c([N+](=O)[O-])c2)ccc1C	-6.1	-2.6	2.0	nt	18.2*	46.9*	34.8*	38.5*
COC(=O)c1cc(-c2ccc(Br)cc2)n[nH]1	7.2	-4.6	6.8	60.4	10.3*	28.0*	-5.0	11.9
CC1CC(C)CN(C(=O)CNS(=O)(=O)c2ccc(Br)s2)C1 (stereo not drawn)	-3.0	-3.0	-1.2	32.5	-0.6	nt	nt	nt
CCOC(=O)N(C)[C@H]1C[C@H]2c3[nH]c4ccccc4c3CCN2C[C@H]1[C@H](C)O	nt	nt	nt	nt	0.3	nt	nt	nt
c1ccc2c(c1)CSc1ccccc1N2	4.3	2.4	4.8	nt	0.7	nt	nt	nt
COc1cc(CC(=O)OCC(=O)NC2CC2)cc(OC)c1OC	-4.3	2.2	-0.6	-9.8	-0.6	nt	nt	nt
COc1cc(/C=N/Nc2nc3ccccc3[nH]2)ccc1O	-2.5	5.1	1.0	-34.0	7.9*	14.7*	14.6	31.6*
O=C1[C@@H]2Cc3c([nH]c4ccccc34)C(c3cccc([N+](=O)[O-])c3)N2C(=O)CN1CCCO (stereo partly drawn)	-1.2	-4.3	-0.7	nt	95.6*	95.4*	-0.6	92.7*
CCOC(=O)C1=C[C@@H](C(C)C)N(S(=O)(=O)c2ccc(C)cc2)[C@H]1c1ccc(C(F)(F)F)cc1	nt	nt	nt	nt	0.3	nt	nt	nt
CC(C)(C)n1nnnc1C(c1cccs1)N1CCCC2(CCCCC2)C1 (stereo not drawn)	-1.8	1.7	2.2	15.1	-1.0	nt	nt	nt
Cc1ccc(CNS(=O)(=O)c2ccc(-n3cnnn3)c(C)c2)cc1	-2.4	11.3	0.4	nt	-0.4	nt	nt	nt
Cc1ccc(NC(=O)COC(=O)CC2SC(N3CCCC3)=NC2=O)cc1 (stereo not drawn)	3.1	-4.9	1.0	nt	-0.3	nt	nt	nt
